Assay results published in the EternaBench riboswitch data.

Tested on: MS2 coat protein
Experiment: apparent Kd, MS2 coat protein; higher = weaker binding; RNA-MaP array; tryptophan 2.4 mM where present
Outline: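 Each design was made on Illumina sequencing-chip clusters by stalled E. coli RNA polymerase and titrated with SNAP-549-labelled MS2 coat protein from 0.7 or 1.5 nM, doubling to 3 µM, in the absence and then the presence of constant ligand. The buffer was 100 mM Tris-HCl pH 7.5, 80 mM KCl, 4 mM MgCl2, BSA, DTT, yeast tRNA and Tween-20. The apparent Kd is the median of filtered per-cluster fits of binding curves, with green signal normalised to red-channel RNA signal and control-cluster median Fmax.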

[1] = designed as: OFF switch for tryptophan, no ligand
[2] = ligand present: tryptophan, designed as: OFF switch for tryptophan
[3] = designed as: ON switch for tryptophan, no ligand
[4] = ligand present: tryptophan, designed as: ON switch for tryptophan

Sequence | apparent Kd [1] [µM] | apparent Kd [2] [µM] | apparent Kd [3] [µM] | apparent Kd [4] [µM]
GGCACAUAGUCGGCCGCCACUAGGGUGUAGUGGAAUAACAUGAGGAUCACCCAUGUAUUUGGGACUAGGACCGGGACUAUGUGCC | 0.0252 | 0.02 |  | 
GCAUCCUAGUCGGCCGCCACUGCAACAUGAGGAUCACCCAUGUCAGGCCUCAUGUGUCCUGGUAGCAGGACCGGGACUAGGAUGC |  |  | 0.0368 | 0.0292
GUUGGAUACUCGGCCGCCACUGAGAGAGUCAUGUGAACAUGAGGAUCACCCAUGUAAUAUAUAUACAGGACCGGGAGUGUUGUAA | 0.0216 | 0.0168 |  | 
AAUGUGAAGGCGGCCGCCACUGAUAAUAGACAUGAGGAUCACCCAUGUAUAAAUCCUCAAUAAGACAGGACCGGGCCAUCUACGU | 0.105 | 0.123 |  | 
GCUAGGUCAUCGGCCGCCACUAACGAUGGCUCCAACAUGAGGAUCACCCAUGUGCCACAUGCGCAUAGGACCGGGAUGACCUAGC |  |  | 0.013 | 0.0105
AAUUAUCAGUCGGCCGCCACUGACACAUGAGGAUCACCCAUGUAAUAUGGGUAAAAUUAACUGAACAGGACCGGGACAAAUGCUA |  |  | 0.381 | 0.649
UAGUCCGCGACGGCCGCCACUCGCUGAUGCACAUGUGUCCGGGACAUGAGGAUCACCCAUGUUUCGAGGACCGGGUCGAUCCUAA |  |  | 0.0782 | 0.057
AGCAACAAGUCGGCCGCCACUCAAUAAACAUGAGGAUCACCCAUGUAAAUAACAUGAUAAUAAUAGAGGACCGGGACAGUUGCAU |  |  | 0.0144 | 0.013
AAUAAUAAGAAUAACGUACCAGGUGAUCAACGAGGACCGGUACGGCCGCCACUCGAAACAUGAGGAUCACCCAUGUAAUAACAAU | 0.0834 | 0.0583 |  | 
CCAUAAGUACCGGUCCUCAGAUCCUCAUGACGAGGACCGGUACGGCCGCCACUCGAAACAUGAGGAUCACCCAUGUAAUAAUAUU | 0.0279 | 0.021 |  | 
GGGACUAGAUCGGCCGCCACUGAUGGGACAUGAGGAUCACCCAUGUACGAAGUGAUCCAAUAAAUCAGGACCGGGAUCACUUGUA | 0.125 | 0.225 |  | 
GCAUCCUAGUCGGCCGCCACUGACAUGAGGAUCACCCAUGUACAUGAGGAUCACCCAUGUUGUAACAGGACCGGGACUAGGAUGC |  |  | 0.0997 | 0.0495
UAUGAGCGCACGGCCGCCACUGUCUUCAUCUGUUUGUCUACAUGAGGAUCACCCAUGUUGGUUUACAGGACCGGGUGCAACUAUG |  |  | 0.0278 | 0.0224
GGUUACUCUACGGCCGCCACUGUAAAGUAAAUAUUAAUGUACAUGACAUGAGGAUCACCCAUGUACAGGACCGGGUAGUGUAACC |  |  | 0.0428 | 0.0185
UUAUAUACUACGGCCGCCACUGAACAUGAGGAUCACCCAUGUAAUGUUCAGACGUCUUUAGACGACAGGACCGGGUAGAAUUAAA |  |  | 0.119 | 0.109
AAUCAUGGAAACAUGACAUGAGGAUUACUCCGAGGACCGGUACGGCCGCCACUCGCGAGGAGGCGGACAUGAGGAUCACCCAUGU |  |  | 0.185 | 0.0402
AAUAAACAUGAGGAUCACCCAUGUAGGGUGCGAGGACCGGUACGGCCGCCACUCGGGUGAAAACAUGAGGAUCACCCAUGUAAAA | 0.201 | 0.363 |  | 
CUACAUUUGUAGAAACCGGUCAACAAUAAUCGAGGACCGGUACGGCCGCCACUCGAUGUAAAAUAAACAUGAGGAUCACCCAUGU |  |  | 0.0181 | 0.0193
CCAUCUUCAUCGGCCGCCACUGAACCAAGGAGACAUGAGGAUCACCCAUGUAUGGGAAACCAUCAUAGGACCGGGAUGAAGGUGG |  |  | 0.0361 | 0.0309
AUAAUUGGGUUAAUUAGUUUUAGGUCCAGUCGAGGACCGGUACGGCCGCCACUCGUUCCGAGAUACAUGAGGAUCACCCAUGUUA | 0.0329 | 0.0341 |  | 
GGCCCGGACUUGGAAUGGGUGUUUCCCUCACGAGGACCGGUACGGCCGCCACUCGAAGACAUGAGGAUCACCCAUGUAGUCGACA | 0.0449 | 0.0125 |  | 
